The values that follow come from ChEMBL document CHEMBL4346672, “Antimicrobial and KPC/AmpC inhibitory activity of functionalized benzosiloxaboroles” (Eur J Med Chem, 2019).

The structures appear in SMILES notation. In brackets after ≈: the same amount, converted by molar mass.

By MBC is commonly meant the smallest concentration meeting the test's criterion for killing. Lower therefore signals more potent killing.

Experiment [1] addresses Class A carbapenemase KPC-2 (Escherichia coli) (UniProt A8DS27). Description: Inhibition of beta lactamase KPC-2 in Escherichia coli 76 assessed as potentiation of meropenem-induced antibacterial activity by measuring meropenem MIC at 16 mg/L incubated for 18 hrs by broth dilution method (reference value: >[…] mg/L). (In general: Broth dilution looks for growth in wells or tubes with falling amounts of substance.)

The target is the same in experiment [2]. The experiment can be described thus: Inhibition of beta lactamase KPC-2 in Escherichia coli 76 assessed as potentiation of ceftazidime-induced antibacterial activity by measuring ceftazidime MIC at 16 mg/L incubated for 18 hrs by broth dilution method (reference value: >[…] mg/L).
Experiment [3] has as its system Pseudomonas aeruginosa. Description: Inhibition of beta lactamase VIM in Pseudomonas aeruginosa 698 assessed as potentiation of ceftazidime-induced antibacterial activity by measuring ceftazidime MIC at 16 mg/L incubated for 18 hrs by broth dilution method (reference value: […] mg/L).
Experiment [4] concerns Bordetella bronchiseptica. Description: Bactericidal activity against Bordetella bronchiseptica ATCC 4617 measured after 18 hrs by CLSI broth dilution method. Format: functional. Conditions: ATCC 4617, 18 h. Summed up: (§1)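 Strains stored at -80 °C and subcultured twice on tryptic soy agar before testing. Compounds dissolved in DMSO. […] MBC then determined per CLSI recommendations.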

The test system of experiment [5] is Burkholderia cepacia. The experiment can be described thus: Bactericidal activity against Burkholderia cepacia ATCC 25416 measured after 18 hrs by CLSI broth dilution method. The note with it: ATCC 25416, 18 h. Format: functional. The method, boiled down: as §1
The test system of experiment [6] is Enterococcus faecium. Description: Bactericidal activity against Enterococcus faecium ATCC 6057 measured after 18 hrs by CLSI broth dilution method. Format: functional. The note with it: ATCC 6057, 18 h. The method, boiled down:
as §1

For the compound `C[Si]1(C)OB(O)c2ccc(F)c(F)c21`, the MIC in experiment [1] was over 64 µg/mL; in experiment [2] it was over 64 µg/mL; in experiment [3], 64 µg/mL.

Regarding `C[Si]1(C)OB(O)c2c(F)c3c(c(F)c21)B(O)OC3`, the MBC in experiment [4] came to 400 µg/mL (≈ 1480 µM); in experiment [5], 100 µg/mL (≈ 371 µM). Further, the MIC was over 64 µg/mL in experiment [1], over 64 µg/mL in experiment [2] and 64 µg/mL in experiment [3].

In the case of `C[Si]1(C)OB(O)c2ccc(B(O)O)cc21`, the MIC was over 64 µg/mL in experiment [1], over 64 µg/mL in experiment [2] and 64 µg/mL in experiment [3]. Also, the MBC in experiment [6] was 400 µg/mL (≈ 1800 µM).

With `C[Si]1(C)OB(O)c2c(F)c(F)c(F)c(F)c21`, the MIC is over 64 µg/mL in experiment [1], over 64 µg/mL in experiment [2] and 64 µg/mL in experiment [3].

Regarding `C[Si]1(C)OB(O)c2ccc(C(F)(F)F)cc21`, the minimum bactericidal concentration (MBC) in experiment [6] came out at 50 µg/mL (≈ 203 µM).

On to `C[Si]1(C)OB(O)c2cc3c(c(F)c21)COB3O`, for which the MIC in experiment [1] was over 64 µg/mL; in experiment [2], over 64 µg/mL; in experiment [3] it was 64 µg/mL.
